In ChEMBL document CHEMBL1138784, “Rational design, synthesis, and biological evaluation of bis(pyrimido[5,6,1-de]acridines) and bis(pyrazolo[3,4,5-kl]acridine-5-carboxamides) as new anticancer agents” (J Med Chem, 2004):

What was measured:
[1] = Cytotoxicity against human H460M cancer cell line was determined after 144 hr; type: functional, cell-based; conditions: Cancer cell lines
Outline: (§1)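 MTT colorimetric assay. Cells seeded by growth characteristics and preincubated 24 h, then exposed to drug for 1 h or 144 h at 37 °C, 5% CO2. H460M, MKN45 and PC-3 were grown in RPMI 1640 with 10% FCS. HCT116 was grown in D-MEM with 10% FBS and 2 mM glutamine.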

MKN-45 = test: Cytotoxicity against human MKN45 cancer cell line was determined after 144 hr; type: functional, cell-based; conditions: MKN-45, 144 h; outline: as §1
LoVo [2] = test: Ratio of IC50 against sensitive LoVo cell line and that of doxorubicin resistance LoVo cell line was determined after 1 hr exposure; type: functional, Homo sapiens
LoVo [3] = test: Cytotoxicity against doxorubicin resistant LoVo cell line was determined against 144 hrs; type: functional, cell-based; conditions: Homo sapiens
Outline: (§2)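 MTT assay on doxorubicin-sensitive LoVo and resistant LoVo/Dx cells, 24 h preincubation, then 1 h or 144 h drug exposure at 37 °C, 5% CO2. IC50 in nM. Resistance index is IC50 on LoVo/Dx divided by IC50 on LoVo.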

Nucleic Acid = test: Binding site preference is determined as the ratio of Poly (dA-dT)2 to Poly (dG-dC)2; type: nucleic-acid assay
Outline: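 Ethidium displacement fluorometry at pH 7.0 (10 mM Na2HPO4, 10 mM NaH2PO4, 1 mM EDTA) with 1.26 μM ethidium bromide and 1 μM [poly(dA-dT)]2 or [poly(dG-dC)]2, 20 °C. Ex 546 nm, em 595 nm, drug added serially from a DMSO stock. Preference taken from the [AT]/[GC] ratio of C50 values, counted significant only below 0.7 or above 1.3.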

SNB-19 [4] = test: Percent growth of CNS SNB-19 cell line was determined at 10e-5 M concentration after 48 hr of exposing; type: functional, Homo sapiens
Outline: (§3)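 NCI sulforhodamine B screen. Cells seeded by growth rate, 24 h drug-free, then 48 h exposure to 10^-8, 10^-6 or 10^-5 M. Protein-stain optical density expressed as percent growth relative to untreated control (100%); negative values indicate cell kill.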

HCT-116 = test: Cytotoxicity against human HCT116 cancer cell line was determined after 144 hr; type: functional, cell-based; conditions: HCT-116, 144 h; outline: as §1
DU-145 [5] = test: Percent growth of prostate DU-145 cell line was determined at 10e-6 M concentration after 48 hr of exposing; type: functional, Homo sapiens
DU-145 [6] = test: Percent growth of prostate DU-145 cell line was determined at 10e-8 M concentration after 48 h of exposing; type: functional, Homo sapiens
[7] = Percent growth of melanoma LOX IMV1 cell line was determined at 10e-5 M concentration after 48 hr of exposing; type: functional, Homo sapiens; outline: as §3
[8] = Percent growth of melanoma LOX IMV1 cell line was determined at 10e-6 M concentration after 48 hr of exposing; type: functional, Homo sapiens; outline: as §3
[9] = Percent growth of melanoma LOX IMV1 cell line was determined at 10e-8 M concentration after 48 hr of exposing; type: functional, Homo sapiens; outline: as §3
LoVo [10] = test: Cytotoxicity against doxorubicin resistant LoVo cell line was determined against 1 hour; type: functional, cell-based; conditions: Homo sapiens; outline: as §2
PC-3 = test: Cytotoxicity against human PC3 cancer cell line was determined after 144 hr; type: functional, cell-based; conditions: PC-3, 144 h; outline: as §1
LoVo [11] = test: Cytotoxicity against human LoVo cancer cell line was determined after 144 hr; type: functional, cell-based; outline: as §2
SNB-19 [12] = test: Percent growth of CNS SNB-19 cell line was determined at 10e-6 M concentration after 48 hr of exposing; type: functional, Homo sapiens; outline: as §3
SNB-19 [13] = test: Percent growth of CNS SNB-19 cell line was determined at 10e-8 M concentration after 48 hr of exposing; type: functional, Homo sapiens; outline: as §3
786-0 [14] = test: Percent growth of renal 786-O cell line was determined at 10e-5 M concentration after 48 hr of exposing; type: functional, Homo sapiens; outline: as §3
786-0 [15] = test: Percent growth of renal 786-O cell line was determined at 10e-6 M concentration after 48 h of exposing; type: functional, Homo sapiens; outline: as §3
786-0 [16] = test: Percent growth of renal 786-O cell line was determined at 10e-8 M concentration after 48 h of exposing; type: functional, Homo sapiens; outline: as §3
MCF7 [17] = test: Percent growth of breast MCF-7 cell line was determined at 10e-6 M concentration after 48 h of exposing; type: functional, Homo sapiens
MCF7 [18] = test: Percent growth of breast MCF-7 cell line was determined at 10e-8 M concentration after 48 hr of exposing; type: functional, Homo sapiens
SW-620 [19] = test: Percent growth of colon SW-620 cell line was determined at 10e-5 M concentration after 48 hr of exposing; type: functional, Homo sapiens; outline: as §3
SW-620 [20] = test: Percent growth of colon SW-620 cell line was determined at 10e-6 M concentration after 48 hr of exposing; type: functional, Homo sapiens; outline: as §3
SW-620 [21] = test: Percent growth of colon SW-620 cell line was determined at 10e-8 M concentration after 48 hr of exposing; type: functional, Homo sapiens; outline: as §3
NCI-H460 [22] = test: Percent growth of lung NCI-H460 cell line was determined at 10e-5 M concentration after 48 hr of exposing; type: functional, Homo sapiens; outline: as §3
NCI-H460 [23] = test: Percent growth of lung NCI-H460 cell line was determined at 10e-6 M concentration after 48 hr of exposing; type: functional, Homo sapiens; outline: as §3
NCI-H460 [24] = test: Percent growth of lung NCI-H460 cell line was determined at 10e-8 M concentration after 48 hr of exposing; type: functional, Homo sapiens; outline: as §3
MOLT-4 [25] = test: Percent growth of leukemia MOLT-4 cell line was determined at 10e-5 M concentration after 48 hr of exposing; type: functional, Homo sapiens; outline: as §3
MOLT-4 [26] = test: Percent growth of leukemia MOLT-4 cell line was determined at 10e-6 M concentration after 48 h of exposing; type: functional, Homo sapiens; outline: as §3
MOLT-4 [27] = test: Percent growth of leukemia MOLT-4 cell line was determined at 10e-8 M concentration after 48 hr of exposing; type: functional, Homo sapiens; outline: as §3
OVCAR-4 [28] = test: Percent growth of ovarian OVCAR-4 cell line was determined at 10e-5 M concentration after 48 hr of exposing; type: functional, Homo sapiens; outline: as §3
OVCAR-4 [29] = test: Percent growth of ovarian OVCAR-4 cell line was determined at 10e-6 M concentration after 48 hr of exposing; type: functional, Homo sapiens; outline: as §3
OVCAR-4 [30] = test: Percent growth of ovarian OVCAR-4 cell line was determined at 10e-8 M concentration after 48 hr of exposing; type: functional, Homo sapiens; outline: as §3
DU-145 [31] = test: Percent growth of prostate DU-145 cell line was determined at 10e-5 M concentration after 48 hr of exposing; type: functional, Homo sapiens
[32] = Cytotoxicity against human LoVo cancer cell line was determined after 1 hr; type: cell-based; outline: as §2
[33] = Cytotoxicity against human H460M cancer cell line was determined after 1 hr; type: cell-based; conditions: Cancer cell lines; outline: as §1
[34] = Cytotoxicity against human MKN45 cancer cell line was determined after 1 hr; type: cell-based; conditions: Cancer cell lines; outline: as §1
[35] = Cytotoxicity against human HCT116 cancer cell line was determined after 1 hr; type: cell-based; conditions: HCT-116, 1 h; outline: as §1
HT-29 = test: Cytotoxicity is determined as the concentration required to inhibit the growth of human colon adenocarcinoma (HT-29) cell line; type: functional, cell-based
MCF7 [36] = test: Percent growth of breast MCF-7 cell line was determined at 10e-5 M concentration after 48 hr of exposing; type: functional, Homo sapiens
[37] = Cytotoxicity against human PC3 cancer cell line was determined after 1 hr; type: cell-based; conditions: Cancer cell lines; outline: as §1

Molecule CN(C)CCN1Nc2c3ccccc3nc3c(C(=O)NCCCN(C)CCCNC(=O)c4ccc5c6c(c7ccccc7nc46)NN5CCN(C)C)ccc1c23 has an IC50 [1] of 4.4 nM, an IC50 (MKN-45) of 0.6 nM and a Resistance index (LoVo [2]) of 24. For the same molecule, the IC50 (LoVo [3]) was 400 nM, the Binding site preference (Nucleic Acid) was 2.1 and the Growth (SNB-19 [4]) was -31%. It also gave an IC50 (HCT-116) of 19 nM, a Growth (DU-145 [5]) of -23% and a Growth (DU-145 [6]) of 25%. The Growth [7] was -57%, the Growth [8] was 5% and the Growth [9] was 22%. It also gave an IC50 (LoVo [10]) of 3600 nM, an IC50 (PC-3) of 6 nM and an IC50 (LoVo [11]) of 1.1 nM. It also gave a Growth (SNB-19 [12]) of -7%, a Growth (SNB-19 [13]) of 40% and a Growth (786-0 [14]) of -48%. It also gave a Growth (786-0 [15]) of 5%, a Growth (786-0 [16]) of 30% and a Growth (MCF7 [17]) of 2%. It also gave a Growth (MCF7 [18]) of 18%, a Growth (SW-620 [19]) of -45% and a Growth (SW-620 [20]) of 14%. It also gave a Growth (SW-620 [21]) of 37%, a Growth (NCI-H460 [22]) of -53% and a Growth (NCI-H460 [23]) of -6%. For the same molecule, the Growth (NCI-H460 [24]) was 12%, the Growth (MOLT-4 [25]) was -27% and the Growth (MOLT-4 [26]) was 7%. For the same molecule, the Growth (MOLT-4 [27]) was 28%, the Growth (OVCAR-4 [28]) was -40% and the Growth (OVCAR-4 [29]) was -17%. For the same molecule, the Growth (OVCAR-4 [30]) was 41%, the Growth (DU-145 [31]) was -40% and the IC50 [32] was 150 nM. It also gave an IC50 [33] of 7.2 nM, an IC50 [34] of 6.8 nM and an IC50 [35] of 12 nM. It also gave an IC50 (HT-29) of 3 nM, a Growth (MCF7 [36]) of -35% and an IC50 [37] of 12 nM.
